# Screening results: PubChem, Broad Institute
# CaV13 ICDI inh: Disruptors of the CACNA1D IQ motif to Ca2+-dependent inactivation inhibitor domain association, primary screening, Förster resonance energy transfer in intact living …. HEK cells, CFP/YFP FRET ICDI-IQ, plate reader, 10 min; percent FRET-ratio fall versus neutral wells. inhibition, % at 12.3 µM. 0.098% of 340,000 active;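 active = mean replicate inhibition of at least 30% and at least 1% of replicates passing that level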
# CAL PDZ FP-1: untagged CAL PDZ binding inhibitors, primary screen, biochemical, fluorescence polarization, HTS; Golgi-associated PDZ and coiled-coil motif-containing protein (Homo sapiens), Q9HD26; purified CAL PDZ, TMR-peptide fluorescence polarization, 1 h; inhibition, % at 24.9 µM; 0.92% of 300,000 active;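 active = mean inhibition of at least 30% with at least half of replicates also reaching 30%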
# CAL PDZ FP-2: CAL PDZ peptide-binding inhibitors, primary screen, biochemical, fluorescence polarization, Cer-tagged CAL PDZ, HTS | purified CAL PDZ, TMR-peptide fluorescence polarization, 1 h | 0.02% of 330,000 active | Golgi-associated PDZ and coiled-coil motif-containing protein (Homo sapiens), Q9HD26 | inhibition, % at 20 µM;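 active = highest replicate inhibition of at least 40%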
#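 material = purified tagged CAL PDZ domain construct (CerCALP) | compound dosing = 20 µM, one dose | times = 1 h at RT | measured by = fluorescence polarization from S- and P-plane intensities, G-factor corrected | read-out = inhibition from polarization loss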
# ARNT TACC3 PPI: disruptors of ARNT/TACC3 protein interaction, primary screen, biochemical, AlphaScreen, single concentration. Transforming acidic coiled-coil-containing protein 3 (Homo sapiens), Q9Y6A5. AlphaScreen His-ARNT PAS-B/GST-TACC3 binding, luminescence; TACC3 fragment carries E629A point mutation. inhibition, % at 9.99 µM. 0.66% of 390,000 active. AID 623870, 2012;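 active = mean inhibition of replicates at least 50% and at least half of replicates each reaching 50%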
# Hits are given with their value; 0 = inactive; - = no result shown; + = active, no number. A selection: hits, their analogues and other compounds. The true share with any hit is near 1.2%.
SMILES,CaV13 ICDI inh,CAL PDZ FP-1,CAL PDZ FP-2,ARNT TACC3 PPI
Cc1noc(NS(=O)(=O)c2ccc(NC(=O)CSc3ncccn3)cc2)c1C,0,-,0,0
Oc1ccccc1-c1nnc(SCCN2CCOCC2)n1Cc1ccccc1,0,55.7,0,0
CO[C@@H]1CN(C)C(=O)c2ccc(NS(C)(=O)=O)cc2OC[C@H](C)N(C(=O)C2CCCCC2)C[C@@H]1C,-,-,-,0
C/C(=N\NC(=O)c1ccc(Cl)cc1)c1ccccn1,0,0,0,82
C[C@@H]1CN([C@@H](C)CO)C(=O)c2cc(NC(=O)CCN3CCOCC3)ccc2O[C@H]1CN(C)Cc1ccccc1,-,-,-,0
Cc1ccc(-n2c(SCc3ccc(C#N)cc3)nnc2-c2ccccn2)cc1,0,0,0,0
O=C(CSc1nnc(-c2ccccc2)n1Cc1ccccc1)N1CCOCC1,0,0,-,0
O=C(CSc1nnc(-c2ccccn2)n1Cc1ccccc1)Nc1ccc2c(c1)OCO2,-,32.1,-,0
C[C@@H]1CCCCO[C@H](CN(C)C(=O)NC2CCCCC2)[C@@H](C)CN([C@@H](C)CO)C(=O)c2cc(NS(C)(=O)=O)ccc2O1,-,-,-,0
O=C(C[C@H]1CC[C@H](NS(=O)(=O)c2ccccc2)[C@@H](CO)O1)NCCN1CCCCC1,-,-,-,0
O=C(CSC(=S)N1CCOCC1)c1cc2ccccc2oc1=O,-,0,0,47.9
O=C(Nc1ccc(N2CCOCC2)c(Cl)c1)c1cccnc1,0,-,0,0
Nc1csnc1C(=O)O,-,0,0,45.9
O=c1c2c(nc3c(-c4ccccc4)c[nH]n13)CCC2,0,0,0,0
Cc1ncc(CO)c(/C=N/Nc2ccc(C(F)(F)F)cn2)c1O,0,0,0,72
CO[C@H]1CN(C)C(=O)c2cc(NC(=O)Nc3ccc(Cl)cc3)ccc2OC[C@@H](C)N(C(=O)Nc2c(C)noc2C)C[C@H]1C,-,-,-,0
Cc1noc(C)c1NC(=O)N(C)C[C@@H]1OCCCC[C@H](C)Oc2ccc(NC(=O)Cc3ccccc3)cc2C(=O)N([C@@H](C)CO)C[C@H]1C,-,-,-,0
COCc1cc(Sc2ccc(Cl)cc2)nc(-c2ccccc2)n1,-,-,0,0
CC(C)CNC(=S)NNC(=O)CC(C)O (stereo not drawn),0,77,0,0
O=C(O)Cc1sc(-c2ccc(Cl)cc2)nc1-c1ccccc1,0,54.3,0,0
COCCNC(=S)Nc1cc2oc3ccccc3c2cc1OC,-,31.3,0,0
Cc1ccccc1N=Nc1c(C)[nH]n(C(N)=S)c1=O,0,0,0,0
O=c1[nH]c(/C=C\c2ccc(O)c(O)c2)nc(O)c1[N+](=O)[O-],0,0,0,37
O=C(C[C@@H]1C[C@@H]2c3cc(NC(=O)c4ccc5c(c4)OCO5)ccc3O[C@@H]2[C@@H](CO)O1)NCc1cccc(F)c1,-,-,-,0
O=C(NCC1CC1)[C@H]1[C@H](CO)[C@H]2Cn3c(ccc(C4=CCCCC4)c3=O)[C@@H]1N2,-,-,-,0
SMILES,CaV13 ICDI inh,CAL PDZ FP-1,CAL PDZ FP-2,ARNT TACC3 PPI
CC(C)CC(=O)NC(=S)NNC(=O)c1ccc(NC(=O)C2CCCCC2)cc1,0,0,0,68
O=C(N/N=C/c1ccccc1OC(=O)c1ccc2c(c1)OCO2)c1ccccc1,0,0,0,0
COCCOc1cc2ncnc(N3CCC(C(=O)O)CC3)c2cc1OCCOC,0,164.2,0,0
COCc1cc(Sc2cccc(Cl)c2Cl)nc(-c2ccccc2)n1,-,36.4,0,0
C[C@@H]1CCCCO[C@@H](CN(C)C(=O)NC2CCCCC2)[C@@H](C)CN([C@@H](C)CO)C(=O)c2cc(NS(=O)(=O)c3ccc(F)cc3)ccc2O1,-,-,-,0
O=c1[nH]c(=O)c2nc(-c3ccc(Cl)cc3)cnc2[nH]1,99.9,0,0,0
COC(=O)C[C@@H]1C[C@H]2c3cc(NC(=O)Nc4ccc(F)cc4)ccc3O[C@H]2[C@H](CO)O1,-,-,-,0
COc1ccc(C2=Nn3c(nnc3-c3ccccn3)SC2)cc1,0,-,0,82.4
COc1ccc(S(=O)(=O)N(C)C[C@H]2OCCCC[C@@H](C)Oc3ccc(NS(=O)(=O)c4c(C)noc4C)cc3C(=O)N([C@@H](C)CO)C[C@H]2C)cc1,-,-,-,0
N/C(=N\OC(=O)c1ccc2c(c1)OCO2)c1ccc(Cl)cc1,0,0,0,0
O=C(CSc1nccc(-c2cccs2)n1)Nc1cccc(Cl)c1Cl,0,51,0,0
O=C(COC(=O)c1cc(=O)c2ccccc2o1)NCc1ccccc1,0,50,0,0
O=C(CN(Cc1ccccc1Cl)S(=O)(=O)c1ccc(Cl)cc1)N/N=C/c1ccc(C(=O)O)cc1,0,0,0,51
COCC(=O)Nc1ccc2c(c1)C(=O)N(C)C[C@@H](OC)[C@@H](C)CN(C(=O)C1CCCC1)[C@H](C)CO2,-,-,-,0
CCN1C=C(C(=O)OC)C(c2cccc(OC)c2OC)C(C(=O)OC)=C1,+,0,0,0
CCCCNC(=S)N1CCN(C(c2ccccc2)c2ccccc2)CC1,0,45,0,0
Cc1cccn2c(=O)c(/C=C(\C#N)C(=O)NC3CCS(=O)(=O)C3)c(N3CCC(C(N)=O)CC3)nc12 (stereo not drawn),+,0,0,0
NC(=O)c1cc2ccc(O)cc2oc1=NCc1ccccc1,33.5,0,-,0
CC(C)CC#Cc1ccc2c(c1)O[C@@H](CN(C)S(C)(=O)=O)[C@@H](C)CN([C@@H](C)CO)S2(=O)=O,-,-,-,0
O=C(COC(=O)CN1C(=O)c2ccccc2C1=O)Nc1ccc(S(=O)(=O)N2CCCC2)cc1,0,35.4,-,0
CCN(CC)c1ccc(/C=N/NC(=O)c2ccco2)cc1,0,0,0,0
C[C@H](CO)N1C[C@H](C)[C@H](CN(C)Cc2ccccc2)Oc2c(NS(C)(=O)=O)cccc2C1=O,-,-,-,0
Fc1ccc(-c2nc3ccccn3c2NCc2ccc3c(c2)OCO3)cc1,49,0,0,-
CCOC(=O)c1c(C)[nH]c(C)c1S(=O)(=O)N(C)CC(=O)Nc1cccc(F)c1,0,34,0,0
CO[C@H]1CC[C@@H]2CCN(C)C(=O)CCCN(C)C(=O)c3cccc(C#N)c3OC[C@@H]1O2,-,-,-,0
SMILES,CaV13 ICDI inh,CAL PDZ FP-1,CAL PDZ FP-2,ARNT TACC3 PPI
CC(C)NC(=O)N(C)C[C@H]1Oc2cc(C#C[C@H](C)O)ccc2S(=O)(=O)N([C@@H](C)CO)C[C@H]1C,-,-,-,0
C[C@@H]1CN([C@H](C)CO)S(=O)(=O)c2ccc(C#CCN(C)C)cc2O[C@H]1CN(C)C(=O)C1CCCCC1,-,-,-,0
COC(=O)c1ccccc1S(=O)(=O)Oc1ccc(-c2ccc(C(=O)O)cc2)cc1,0,0,0,0
O=C(C[C@H]1CC[C@H]2[C@@H](COC[C@H](O)CN2Cc2cccc(C(F)(F)F)c2)O1)NCc1ccc(Cl)cc1,-,-,-,0
CC(C)C(=O)Nc1sc2c(c1C(N)=O)CCN(Cc1ccccc1)C2,+,-,0,0
C[C@H](CO)N1C[C@H](C)[C@@H](CN(C)C(=O)NC2CCCCC2)Oc2ccc(NS(=O)(=O)c3ccc(Cl)cc3)cc2CC1=O,-,-,-,0
